Measured values reported in ChEMBL document CHEMBL1152476, “Synthesis and in vitro cytotoxicity of 9-anilinoacridines bearing N-mustard residue on both anilino and acridine rings” (Eur J Med Chem, 2009).
pIC50: −log10 of the molar value.

Key:
[1] = Solubility in Tween 80; assay type: physicochemical
[2] = test system: CCRF-CEM; assay: Cytotoxicity against human CCRF-CEM cells after 72 hrs by XTT-tetrazolium assay; assay type: functional, cell-based
Outline: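 CCRF-CEM human T-cell acute lymphocytic leukemia cells exposed for 72 h to six or seven concentrations per compound. Phenazine methosulfate–XTT was then added for 6 h at 37 °C, and absorbance was read at 450 and 630 nm. IC50 was derived from the dose–effect relationship by median–effect plot analysis.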

[3] = test system: CCRF-CEM; assay: Ratio of AHMA IC50 to compound IC50 against human CCRF-CEM cells; assay type: functional
Outline: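 Ratio of AHMA IC50 to test compound IC50, both from the same 72 h CCRF-CEM XTT assay. Six or seven concentrations per drug were tested, and each IC50 came from a median–effect analysis of the dose–effect relationship.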

[4] = test system: CCRF-CEM; assay: Antitumor activity in human CCRF-CEM cells xenografted mouse at 2 mg/kg, iv qd for 3 days; assay type: functional, organism-based; set-up: dose 2 mg/kg
Outline: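 Mice received intravenous injection at 2 mg/kg, once daily ×3 (QD×3), in a DMSO/Tween 80/normal saline vehicle.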

[5] = Solubility in dimethyl sulfoxide; assay type: physicochemical
[6] = Solubility in normal saline; assay type: physicochemical; conditions: buffer

| Compound | solubility [1] | pIC50 [2] | Ratio IC50 [3] | Activity [4] | solubility [5] | solubility [6] |
| --- | --- | --- | --- | --- | --- | --- |
| ClCCN(CCCl)CCCCOc1cccc2c(Nc3ccc(OCCN(CCCl)CCCl)cc3)c3ccccc3nc12 | Insoluble | 8.89 | 30 | Toxic | Insoluble | Insoluble |
| COc1cc(N)cc(Nc2c3ccccc3nc3c(OCCCCN(CCCl)CCCl)cccc23)c1 | Insoluble | – | 30 | Toxic | Insoluble | Insoluble |
| ClCCN(CCCl)CCOc1ccc(Nc2c3ccccc3nc3ccccc23)cc1 | Insoluble | – | 30 | Toxic | Insoluble | Insoluble |
| ClCCN(CCCl)CCOc1cccc(Nc2c3ccccc3nc3ccccc23)c1 | Insoluble | 7.07 | 30 | Toxic | Insoluble | Insoluble |
| ClCCN(CCCl)CCCCOc1ccc(Nc2c3ccccc3nc3ccccc23)cc1 | Insoluble | 7.25 | 30 | Toxic | Insoluble | Insoluble |
| ClCCN(CCCl)CCCCOc1ccc(Nc2c3ccccc3nc3c(OCCN(CCCl)CCCl)cccc23)cc1 | Insoluble | 7.68 | 30 | Toxic | Insoluble | Insoluble |
| COc1cc(N)cc(Nc2c3ccccc3nc3c(OCCN(CCCl)CCCl)cccc23)c1 | Insoluble | 8.17 | 30 | Toxic | Insoluble | Insoluble |
| ClCCN(CCCl)CCOc1cccc(Nc2c3ccccc3nc3c(OCCN(CCCl)CCCl)cccc23)c1 | Insoluble | 7.77 | 30 | Toxic | Insoluble | Insoluble |
| CC(=O)O[C@H]1C(=O)[C@@]2(C)[C@H]([C@H](OC(=O)c3ccccc3)[C@]3(O)C[C@H](OC(=O)[C@H](O)[C@@H](NC(=O)c4ccccc4)c4ccccc4)C(C)=C1C3(C)C)[C@]1(OC(C)=O)CO[C@@H]1C[C@@H]2O | – | – | – | Toxic | – | – |
| ClCCN(CCCl)CCCCOc1cccc(Nc2c3ccccc3nc3ccccc23)c1 | Insoluble | 6.41 | 30 | Toxic | Insoluble | Insoluble |
| ClCCN(CCCl)CCCCOc1cccc(Nc2c3ccccc3nc3c(OCCN(CCCl)CCCl)cccc23)c1 | Insoluble | 8.22 | 30 | Toxic | Insoluble | Insoluble |
| ClCCN(CCCl)CCOc1ccc(Nc2c3ccccc3nc3c(OCCN(CCCl)CCCl)cccc23)cc1 | Insoluble | 7.85 | 30 | Toxic | Insoluble | Insoluble |
